Measured values published in PubChem BioAssay AID504413 (Broad Institute, 2011).
Inconclusive results are not listed. Active and inactive are the calls of the source.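 The calls were made as follows: active = in every test run, the fitted curve rises past 10% of the positive control effect within the tested doses; inconclusive = runs disagree, or a flat fit at moderate level, or poor fit; inactive = all runs inactive, including signal going the wrong way.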

Tested on: not listed separately
Test: apoptosis induction in A1-BIM primed fibroblasts – cell-based, A1-2A-BIM MEF, luminescence, dry powder, A1 inhibitor project, dose response (AID 504413)
Conditions: MEF A1-2A-BIM cells, caspase-3/7 Glo luminescence; hits give high values
Outline: (§1)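 Test system: mouse embryonic fibroblasts co-expressing A1-2A-BIM, primed for A1 dependence; medium: RPMI-1640, 10% FBS; timing: 37 °C compound 3 h, room-temperature reagent 1 h; signal: Caspase-3/7 luminescence from DEVD-luciferin substrate reagent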
For COc1ccc(N2CCN(c3nc(NCCc4ccc(OC)c(OC)c4)nc(N4CCOCC4)n3)CC2)cc1, the max activity was -3.19% (inactive). For COc1nc2ccccc2c(Cl)c1[N+](=O)[O-], the max activity was -3.3% (inactive). In the case of Cc1ccc(Sc2c(Sc3ccc(C)cc3)c3ccccc3n(C)c2=O)cc1, the max activity is reported as 0.915% (inactive). In the case of O=C(COc1ccc(Cl)cc1Cl)NNc1nc(N2CCOCC2)nc(N2CCOCC2)n1, the max activity is reported as -3.81% (inactive). With C/C(=N\Nc1nc(N2CCCCC2)nc(N2CCCCC2)n1)c1ccc(F)cc1 the max activity was 0.285% (inactive). For COc1nc2ccccc2c(Sc2ccc(C)cc2)c1[N+](=O)[O-], the max activity was -2.09% (inactive). With COc1ccc(CCNc2nc(N3CCCC3)nc(N3CCCC3)n2)cc1OC the max activity was 4.48% (inactive). In the case of COc1ccc(CCNc2nc(N3CCOCC3)nc(N3CCOCC3)n2)cc1OC, the max activity is reported as -1.95% (inactive). For CCn1c(=O)c(Sc2ccc(C)cc2)c(Sc2ccc(C)cc2)c2ccccc21, the max activity was 3.42% (inactive). In the case of O=c1[nH]c2ccccc2c(O)c1[N+](=O)[O-], the max activity is reported as 0.403% (inactive). With Cn1c(=O)c(Sc2ccccn2)c(Sc2ccccn2)c2ccccc21 the max activity was -0.138% (inactive). For COCCn1c(=O)c(Sc2ccc(C)cc2)c(Sc2ccc(C)cc2)c2ccccc21, the max activity was 4.03% (inactive). For Cc1ccc(Sc2c(Sc3ccc(C)cc3)c3ccccc3n(Cc3ccccc3)c2=O)cc1, the max activity was 6.71% (inactive). In the case of COc1c([N+](=O)[O-])c(=O)n(C)c2ccccc12, the max activity is reported as -4.02% (inactive).

Tested on: MEF A1-2A-BIM cells, caspase-3/7 Glo luminescence
Test: as above
Conditions: not given
Outline: as §1
Work on Cn1c(=O)c([N+](=O)[O-])c(Cl)c2ccccc21 yielded an AC10 of 2.6 µM. With Cc1ccc(Sc2c([N+](=O)[O-])c(=O)n(C)c3ccccc23)cc1 the AC10 was 7.28 µM. For Cc1ccc(S(=O)(=O)c2c([N+](=O)[O-])c(=O)n(C)c3ccccc23)cc1, the AC10 was 7.02 µM. COCCn1c(=O)c([N+](=O)[O-])c(Cl)c2ccccc21 gave an AC10 of 1.9 µM. Work on Cn1c(=O)c([N+](=O)[O-])c(Sc2ccccn2)c2ccccc21 yielded an AC10 of 3.78 µM.
